Measurements: ChEMBL document CHEMBL5038582, “Adamantyl Isothiocyanates as Mutant p53 Rescuing Agents and Their Structure-Activity Relationships” (J Med Chem, 2021)
The source made the active and inactive calls. The rule behind the calls is not given here.

Key:
MDA-MB-231 [1] = assay: Antiproliferative activity against human MDA-MB-231 cells expressing p53 R280K mutant assessed as inhibition of cell growth at 10 to 50 uM incubated for 24 to 72 hrs by WST-1 assay; assay type: functional, cell-based; conditions: dose 10-50 µM, time 24-72 hrs
In short: (§1)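 WST-1 proliferation assay. Compound diluted in DMSO so that 10 μl of stock in 1 ml of cells (40,000 cells/ml) gives the test concentration at 1% DMSO. Cells plated at 4,000/well in duplicate and incubated at 37 °C for 24 h or 72 h. Result given as % of the 1% DMSO control.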

[2] = Octanol-water partition coefficient, logP of the compound by HPLC-MS analysis; assay type: physicochemical; conditions: for logP: 18 h
In short: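 Compound (10 µL of 10 mM DMSO stock) added to 0.5 mL octanol plus 0.5 mL sodium phosphate buffer pH 7.4. Stirred 18 h, centrifuged 2 h at 3600 rpm. Concentration in each phase measured by LC-MS on a C18 column.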

MDA-MB-231 [3] = assay: Antiproliferative activity against human MDA-MB-231cells expressing p53 R280K mutant assessed as inhibition of cell growth at 10 to 50 uM incubated for 24 hrs by WST-1 assay; assay type: functional, cell-based; conditions: dose 10-50 µM; in short: as §1
MCF7 [4] = assay: Downregulation of p53 expression in human MCF7 cells at 6 to 12 uM measured after 24 hrs by immunoblot analysis; assay type: functional, cell-based; conditions: dose 6-12 µM
In short: (§2)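 24 h exposure to 6 or 12 μM, DMSO control. Lysis in Tris pH 8.0/NaCl/glycerol/NP-40/EDTA buffer with protease inhibitors. 20 µg (MDA-MB-231, MDA-MB-468) or 50 µg (MCF-7) of lysate run on 4-12% SDS-PAGE. Blot probed with p53 DO-1, GAPDH used for reprobe/loading. Triplicate experiments.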

MCF7 [5] = assay: Antiproliferative activity against human MCF7 cells expressing WT p53 assessed as inhibition of cell growth at 10 to 50 uM incubated for 24 to 72 hrs by WST-1 assay; assay type: functional, cell-based; conditions: dose 10-50 µM, time 24-72 hrs; in short: as §1
MDA-MB-231 [6] = assay: Downregulation of p53 R280K mutant expression in human MDA-MB-231 cells at 6 to 12 uM measured after 24 hrs by immunoblot analysis; conditions: dose 6-12 µM
MDA-MB-468 [7] = assay: Induction of apoptosis in human MDA-MB-468 cells expressing p53 R273H mutant assessed fold increase in number of Annexin-V stained cells at 6 to 12 uM incubated for 24 hrs by AnnexinV-FITC and PI staining based flow cytometry relative to control; assay type: functional; conditions: dose 6-12 µM
In short: (§3)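 24 h treatment, DMSO control. Cells scraped, washed in PBS, then given fluorochrome-conjugated Annexin V for 15 min at RT in the dark, followed by PI (0.1 µg/ml) in binding buffer. Read by flow cytometry on LSRFortessa. Annexin V-positive cells expressed relative to the DMSO control.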

MDA-MB-468 [8] = assay: Downregulation of p53 R273H mutant expression in human MDA-MB-468 cells at 6 to 12 uM measured after 24 hrs by immunoblot analysis; assay type: functional, cell-based; conditions: dose 6-12 µM; in short: as §2
MCF7 [9] = assay: Induction of apoptosis in human MCF-7 cells expressing wild type p53 assessed increase in number of Annexin-V stained cells at 6 to 12 uM incubated for 24 hrs by AnnexinV-FITC and PI staining based flow cytometry; assay type: functional, cell-based; conditions: dose 6-12 µM; in short: as §3
MDA-MB-231 [10] = assay: Antiproliferative activity against human MDA-MB-231 cells expressing p53 R280K mutant assessed as inhibition of cell growth incubated for 24 hrs by WST-1 assay; assay type: functional, cell-based; conditions: MDA-MB-231, 24 h
In short: (§4)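 WST-1 proliferation assay. Compound diluted in DMSO and added to cells at 1% DMSO final. 4,000 cells/well in duplicate; DMSO-only wells as control, cell-free medium wells for background.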

MDA-MB-231 [11] = assay: Antiproliferative activity against human MDA-MB-231 cells expressing p53 R280K mutant assessed as inhibition of cell growth at 24 to 48 uM incubated for 72 hrs by WST-1 assay; assay type: functional; conditions: dose 24-48 µM; in short: as §1
MDA-MB-231 [12] = assay: Induction of apoptosis in human MDA-MB-231 cells expressing p53 R280K mutant assessed fold increase in number of Annexin-V stained cells at 6 to 12 uM incubated for 24 hrs by AnnexinV-FITC and PI staining based flow cytometry relative to control; assay type: functional; conditions: dose 6-12 µM; in short: as §3
MCF7 [13] = assay: Upregulation of p53 expression in human MCF7 cells at 6 to 12 uM measured after 24 hrs by immunoblot analysis; assay type: functional, cell-based; conditions: dose 6-12 µM
In short: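 Cells treated with DMSO or compound at 6 or 12 µM for 24 h and lysed. 50 µg MCF-7 lysate resolved by SDS-PAGE and probed with p53 DO-1 antibody. Reprobed with anti-GAPDH as loading control. Run in triplicate.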

MCF7 [14] = assay: Induction of apoptosis in human MCF7 cells expressing wild type p53 assessed as increase in cleaved PARP1 level at 6 to 12 uM measured after 24 hrs by western blotting analysis; assay type: functional, cell-based; conditions: dose 6-12 µM
In short: (§5)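 Cells treated with DMSO or compound at 6 or 12 µM for 24 h, then lysed in Tris-Cl pH 8.0/NaCl/glycerol/NP-40/EDTA buffer with protease inhibitors. 100 µg lysate resolved on 4-12% SDS-PAGE and blotted to PVDF. Probed with anti-PARP or anti-caspase 3, then HRP secondary and ECL. GAPDH reprobe as control.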

MDA-MB-231 [15] = assay: Induction of apoptosis in human MDA-MB-231 cells expressing p53 R280K mutant assessed as increase in level of cleaved PARP1 level at 6 to 12 uM measured after 24 hrs by western blotting analysis; assay type: functional, cell-based; conditions: dose 6-12 µM; in short: as §5
MCF7 [16] = assay: Induction of apoptosis in human MCF7 cells expressing wild type p53 assessed as decrease in level of uncleaved PARP1 level at 6 to 12 uM measured after 24 hrs by western blotting analysis; assay type: functional, cell-based; conditions: dose 6-12 µM; in short: as §5
MDA-MB-231 [17] = assay: Induction of apoptosis in human MDA-MB-231 cells expressing p53 R280K mutant assessed as decrease in level of uncleaved caspase 3 level at 6 to 12 uM measured after 24 hrs by western blotting analysis; assay type: functional, cell-based; conditions: dose 6-12 µM; in short: as §5
MDA-MB-468 [18] = assay: Induction of apoptosis in human MDA-MB-468 cells expressing p53 R273H mutant assessed as increase in level of cleaved PARP1 level at 6 to 12 uM measured after 24 hrs by western blotting analysis; assay type: functional, cell-based; conditions: dose 6-12 µM; in short: as §5
MDA-MB-468 [19] = assay: Induction of apoptosis in human MDA-MB-468 cells expressing p53 R273H mutant assessed as decrease in level of uncleaved caspase 3 level at 6 to 12 uM measured after 24 hrs by western blotting analysis; assay type: functional, cell-based; conditions: dose 6-12 µM; in short: as §5
MDA-MB-468 [20] = assay: Antiproliferative activity against human MDA-MB-468 cells expressing p53 R273H mutant assessed as inhibition of cell growth at 10 to 50 uM incubated for 24 to 72 hrs by WST-1 assay; assay type: functional, cell-based; conditions: dose 10-50 µM, time 24-72 hrs; in short: as §1
MDA-MB-468 [21] = assay: Induction of apoptosis in human MDA-MB-468 cells expressing p53 R273H mutant assessed increase in number of Annexin-V stained cells at 6 to 12 uM incubated for 24 hrs by AnnexinV-FITC and PI staining based flow cytometry; assay type: functional, cell-based; conditions: dose 6-12 µM; in short: as §3
MDA-MB-231 [22] = assay: Induction of apoptosis in human MDA-MB-231 cells expressing p53 R280K mutant assessed increase in number of Annexin-V stained cells at 6 to 12 uM incubated for 24 hrs by AnnexinV-FITC and PI staining based flow cytometry; assay type: functional, cell-based; conditions: dose 6-12 µM; in short: as §3
MDA-MB-231 [23] = assay: Antiproliferative activity against human MDA-MB-231 cells expressing p53 R280K mutant assessed as inhibition of cell growth incubated for 72 hrs by WST-1 assay; assay type: functional, cell-based; conditions: MDA-MB-231, 72 h; in short: as §4

Compound: O=C(CC12CC3CC(CC(C3)C1)C2)N=C=S
- Activity (MDA-MB-231 [1]): inactive
- logP [2]: 3.73

Compound: S=C=NCC12CC3CC(CC(C3)C1)C2
- Activity (MDA-MB-231 [3]): Dose-Dependent Effect
- inhibition (MCF7 [4]): inactive
- Activity (MCF7 [5]): Active
- p53 R280K downregulation (active/not active) (MDA-MB-231 [6]): Active
- fold change (FC) (MDA-MB-468 [7]): 2
- inhibition (MDA-MB-468 [8]): Active
- Activity (MCF7 [9]): inactive
- IC50 (MDA-MB-231 [10]): 24 µM
- inhibition (INH) (MDA-MB-231 [11]): 50%
- fold change (FC) (MDA-MB-231 [12]): 2

Compound: S=C=Nc1ccc(C23CC4CC(CC(C4)C2)C3)cc1
- Activity (MDA-MB-231 [3]): Dose-Dependent Effect
- logP [2]: 6.34

Compound: CC(N=C=S)C12CC3CC(CC(C3)C1)C2 (stereo not drawn)
- Activity (MDA-MB-231 [1]): inactive

Compound: S=C=NCCc1ccccc1
- Activity (MDA-MB-231 [1]): Active
- Activity (MCF7 [5]): Active
- p53 R280K downregulation (active/not active) (MDA-MB-231 [6]): Active
- Activity (MCF7 [13]): Active
- Activity (MCF7 [14]): Active
- inhibition (MDA-MB-468 [8]): Active
- Activity (MDA-MB-231 [15]): Active
- Activity (MCF7 [16]): Active
- Activity (MDA-MB-231 [17]): Active
- Activity (MDA-MB-468 [18]): Active
- Activity (MDA-MB-468 [19]): Active

Compound: C1C2CC3CC1CC(C2)C3
- Activity (MDA-MB-231 [1]): inactive
- Activity (MCF7 [5]): inactive
- Activity (MDA-MB-468 [20]): inactive

Compound: CCCC(CN=C=S)C1C2CC3CC(C2)CC1C3 (stereo not drawn)
- Activity (MDA-MB-231 [1]): inactive
- logP [2]: 6.77

Compound: S=C=NC12CC3CC(CC(C3)C1)C2
- Activity (MDA-MB-231 [1]): inactive
- inhibition (MCF7 [4]): inactive
- p53 R280K downregulation (active/not active) (MDA-MB-231 [6]): inactive
- inhibition (MDA-MB-468 [8]): inactive
- Activity (MDA-MB-468 [21]): inactive
- Activity (MDA-MB-231 [22]): inactive
- Activity (MCF7 [9]): inactive

Compound: S=C=NCCC12CC3CC(CC(C3)C1)C2
- Activity (MDA-MB-231 [3]): Dose-Dependent Effect
- inhibition (MCF7 [4]): inactive
- Activity (MCF7 [5]): inactive
- p53 R280K downregulation (active/not active) (MDA-MB-231 [6]): Active
- fold change (FC) (MDA-MB-468 [7]): 2
- inhibition (MDA-MB-468 [8]): Active
- IC50 (MDA-MB-231 [23]): 12 µM
- Activity (MCF7 [9]): inactive
- IC50 (MDA-MB-231 [10]): 24 µM
- fold change (FC) (MDA-MB-231 [12]): 2

Compound: S=C=NCCOC12CC3CC(CC(C3)C1)C2
- Activity (MDA-MB-231 [1]): inactive
- logP at 18 h [2]: 3.73

Compound: CC12CC3CC(C)(C1)CC(N=C=S)(C3)C2
- Activity (MDA-MB-231 [1]): inactive

Compound: O=C1CNC(=S)N1CCC12CC3CC(CC(C3)C1)C2
- Activity (MDA-MB-231 [1]): inactive
- inhibition (MCF7 [4]): inactive
- Activity (MCF7 [5]): inactive
- p53 R280K downregulation (active/not active) (MDA-MB-231 [6]): inactive
- Activity (MDA-MB-468 [20]): inactive
- inhibition (MDA-MB-468 [8]): inactive
- Activity (MDA-MB-468 [21]): inactive
- logP at 18 h [2]: 3.73
- Activity (MDA-MB-231 [22]): inactive
- Activity (MCF7 [9]): inactive

Compound: S=C=NC1C2CC3CC(C2)CC1C3 (stereo not drawn)
- Activity (MDA-MB-231 [1]): inactive

Compound: CC(C)(COC12CC3CC(CC(C3)C1)C2)N=C=S
- Activity (MDA-MB-231 [1]): inactive
